According to ChEMBL document CHEMBL1275604, “Identification of TEM-135 beta-lactamase in penicillinase-producing Neisseria gonorrhoeae strains in Japan” (2010):
Values after ≈ are worked out from the molar mass of the structure shown.

Legend:
Type in all cases: functional
[1] = tested on: Neisseria gonorrhoeae; test: Antimicrobial activity against […] Neisseria gonorrhoeae NGON 08-043 expressing beta-lactamase TEM-1, MLST type ST-7823 and MAST type ST-1288 by agar dilution method
In short: (§1)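 Clinical PPNG isolates from one Tokyo hospital, collected 2000–2008 and flagged as penicillinase producers by nitrocefin test. MICs of penicillin, cefixime and ceftriaxone were determined by agar dilution per an earlier method. Isolates were typed by MLST and MAST. The bla gene was PCR-amplified (annealing at 60°C, 30 cycles) and sequenced to assign the TEM allele.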

[2] = tested on: Neisseria gonorrhoeae; test: Antimicrobial activity against […] Neisseria gonorrhoeae NGON 00-002 expressing beta-lactamase TEM-1, MLST type ST-1590 and MAST type ST-270 by agar dilution method; in short: as §1
[3] = tested on: Neisseria gonorrhoeae; test: Antimicrobial activity against […] Neisseria gonorrhoeae NGON 08-003 expressing beta-lactamase TEM-135, MLST type ST-7823 and MAST type ST-4013 by agar dilution method; in short: as §1
[4] = tested on: Neisseria gonorrhoeae; test: Antimicrobial activity against […] Neisseria gonorrhoeae NGON 06-041 expressing beta-lactamase TEM-1, MLST type ST-1588 and MAST type ST-4012 by agar dilution method
[5] = tested on: Neisseria gonorrhoeae; test: Antimicrobial activity against […] Neisseria gonorrhoeae NGON 00-027 expressing beta-lactamase TEM-1, MLST type ST-1921 and MAST type ST-1817 by agar dilution method; in short: as §1
[6] = tested on: Neisseria gonorrhoeae; test: Antimicrobial activity against […] Neisseria gonorrhoeae NGON 08-044 expressing beta-lactamase TEM-1, MLST type ST-7823 and MAST type ST-1288 by agar dilution method; in short: as §1
[7] = tested on: Neisseria gonorrhoeae; test: Antimicrobial activity against […] Neisseria gonorrhoeae NGON 08-046 expressing beta-lactamase TEM-1, MLST type ST-1584 and MAST type ST-1478 by agar dilution method
[8] = tested on: Neisseria gonorrhoeae; test: Antimicrobial activity against […] Neisseria gonorrhoeae NGON 08-041 expressing beta-lactamase TEM-1, MLST type ST-1584 and MAST type ST-1478 by agar dilution method; in short: as §1
[9] = tested on: Neisseria gonorrhoeae; test: Antimicrobial activity against […] Neisseria gonorrhoeae NGON 04-025 expressing beta-lactamase TEM-135, MLST type ST-1597 and MAST type ST-1549 by agar dilution method
[10] = tested on: Neisseria gonorrhoeae; test: Antimicrobial activity against […] Neisseria gonorrhoeae NGON 05-042 expressing beta-lactamase TEM-1, MLST type ST-1588 and MAST type ST-4012 by agar dilution method

SMILES | MIC [1] [µg/mL] | MIC [2] [µg/mL] | MIC [3] [µg/mL] | MIC [4] [µg/mL] | MIC [5] [µg/mL] | MIC [6] [µg/mL] | MIC [7] [µg/mL] | MIC [8] [µg/mL] | MIC [9] [µg/mL] | MIC [10] [µg/mL]
CC1(C)S[C@@H]2[C@H](NC(=O)Cc3ccccc3)C(=O)N2[C@H]1C(=O)O [PENICILLIN G] | > 64 | 16 (≈ 47.8 µM) | > 64 | 32 (≈ 95.7 µM) | > 64 | > 64 | 64 (≈ 191 µM) | 64 (≈ 191 µM) | > 64 | 64 (≈ 191 µM)
C=CC1=C(C(=O)O)N2C(=O)[C@@H](NC(=O)/C(=N\OCC(=O)O)c3csc(N)n3)[C@H]2SC1 [CEFIXIME] | 0.064 (≈ 0.141 µM) | 0.032 (≈ 0.0706 µM) | 0.032 (≈ 0.0706 µM) | 0.25 (≈ 0.551 µM) | 0.008 (≈ 0.0176 µM) | 0.064 (≈ 0.141 µM) | 0.25 (≈ 0.551 µM) | 0.008 (≈ 0.0176 µM) | 0.004 (≈ 0.00882 µM) | 0.25 (≈ 0.551 µM)
CO/N=C(\C(=O)N[C@@H]1C(=O)N2C(C(=O)O)=C(CSc3nc(=O)c(O)nn3C)CS[C@H]12)c1csc(N)n1 [CEFTRIAXONE] | 0.064 (≈ 0.115 µM) | 0.016 (≈ 0.0289 µM) | 0.032 (≈ 0.0577 µM) | 0.032 (≈ 0.0577 µM) | 0.008 (≈ 0.0144 µM) | 0.064 (≈ 0.115 µM) | 0.032 (≈ 0.0577 µM) | 0.004 (≈ 0.00721 µM) | ≤ 0.004 | 0.064 (≈ 0.115 µM)
